# According to ChEMBL document CHEMBL1133647, “Discovery of a potent, highly selective, and orally efficacious small-molecule activator of the insulin receptor” (J Med Chem, 2000):
# The source made the active and inactive calls. Unless noted, the rule behind the calls is not given here.
# Key:
# [1] = target: Insulin-like growth factor 1 receptor (Homo sapiens) (UniProt P08069); test: Percent insulin like growth factor receptor(IGFIR) activity at 30 uM; format: functional
# In short: (§1)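 IGFIR counterscreen: cell-based receptor activation assay run like the CHO IR assay (20 min compound exposure, lysate capture, radiometric kinase readout). Compound tested at 30 uM; result as % of control response to 100 nM IGFI.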
# Insulin receptor [2] = target: T1, Insulin receptor (Homo sapiens, UniProt P06213); test: Activation of human insulin receptor tyrosine kinase (IRTK)
# In short: (§2)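 CHO cells stably transfected with human insulin receptor, plated 150 000 cells/well for 24 h, serum-starved 2 h, then exposed to compound 20 min at 37 °C. Lysate IR captured on anti-IR antibody wells (16 h, 4 °C), kinase reaction 40 min at 25 °C, radioactivity on phosphocellulose filters. Activity as % of maximal response to 100 nM insulin.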
# [3] = target: Epidermal growth factor receptor (Homo sapiens) (UniProt P00533); test: Percent epidermal growth factor receptor (EGFR) activity at 30 uM; format: functional
# In short: (§3)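 EGFR counterscreen: cell-based receptor activation assay run like the CHO IR assay (20 min compound exposure, lysate capture, radiometric kinase readout). Compound tested at 30 uM; result as % of control response to 100 nM EGF.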
# [4] = target: Platelet-derived growth factor receptor beta (Homo sapiens) (UniProt P09619); test: Percent platelet derived growth factor receptor (PDGFR) activity at 30 uM (NS = less than 5% activation); format: functional
# In short: (§4)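 PDGFR counterscreen: cell-based receptor activation assay run like the CHO IR assay (20 min compound exposure, lysate capture, radiometric kinase readout). Compound tested at 30 uM; result as % of control response to 100 nM PDGF.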
# [5] = target: Epidermal growth factor receptor (Homo sapiens) (UniProt P00533); test: Percent epidermal growth factor receptor (EGFR) activity at 30 uM (NS = less than 5% activation); format: functional; in short: as §3
# Insulin receptor [6] = target: T1, Insulin receptor; test: Activation of human insulin receptor tyrosine kinase (NA = inactive up to 100 uM); in short: as §2
# [7] = target: Insulin-like growth factor 1 receptor (Homo sapiens) (UniProt P08069); test: Percent insulin like growth factor receptor(IGFIR) activity at 30 uM ( NS = less than 5% activation); format: functional; in short: as §1
# [8] = target: Platelet-derived growth factor receptor beta (Homo sapiens) (UniProt P09619); test: Percent platelet derived growth factor receptor (PDGFR) activity at 30 uM; format: functional; in short: as §4
# [9] = target: Insulin-like growth factor 1 receptor (Homo sapiens) (UniProt P08069); test: Percent insulin like growth factor receptor(IGFIR) activity at 30 uM (NS = less than 5% activation); format: functional; in short: as §1
# [10] = plasma clearance in preclinical species was measured after Intravenous administration at the given dose (0.05 mg/kg) in rat; format: ADME, organism-based; details: read-out: Clp
# In short: (§5)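 Male rats, beagle dogs and rhesus monkeys dosed iv in ethanol/PEG400/water (1:3:6, v/v/v), n = 2. Plasma extracted and drug quantified by LC-MS/MS (LOQ = 8-100 ng/mL) against a dihydroxybenzoquinone internal standard.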
# Canis familiaris [11] = test: plasma clearance in preclinical species was measured after Intravenous administration at the given dose (0.1 mg/kg) in dog; format: ADME, organism-based, Canis lupus familiaris; details: in vivo; in short: as §5
# Mus musculus [12] = test: Percent reduction of blood glucose level in a dose-dependent manner at 1 mpk administered once daily for 8-14 days by gavage to ad libitum fed animals; format: functional
# [13] = Time taken for maximum concentration in preclinical species was measured after oral administration at the given dose (0.5 mg/kg) in rat; format: ADME, organism-based; details: in vivo
# In short: (§6)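 Male rats dosed orally at 0.5 mg/kg in ethanol/PEG400/water (1:3:6, v/v/v). Plasma extracted and drug measured by LC-MS/MS (LOQ = 8-100 ng/mL) with an internal standard; bioavailability relative to iv dosing.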
# [14] = terminal half life in preclinical species was measured after Intravenous administration at the given dose (0.01 mg/kg) in monkey; format: ADME, organism-based; details: simiiformes, in vivo; in short: as §5
# Mus musculus [15] = species: Mus musculus; test: Blood glucose level for the age- and sex-matched ob/+ lean mice; format: functional, organism-based
# In short: (§7)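 Male ob/ob mice, 12 weeks old, with ob/+ lean controls, housed 7–9 per cage on chow and water ad libitum. Daily oral gavage of compound or vehicle (0.5% methylcellulose). Food was removed 0–6 h after dosing on days 1 and 2, then fed ad libitum. Blood glucose was taken before dosing and at 24 h after dosing, n = 10/group.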
# [16] = volume of distribution in preclinical species was measured after Intravenous administration at the given dose (0.01 mg/kg) in monkey; format: ADME, organism-based; details: simiiformes, in vivo; in short: as §5
# [17] = bioavailability in preclinical species was measured after oral administration at the given dose (0.5 mg/kg) in rat; format: ADME, organism-based; details: in vivo; in short: as §6
# [18] = area under curve in preclinical species was measured after Intravenous administration at the given dose (0.01 mg/kg) in monkey; format: ADME, organism-based; details: simiiformes, in vivo; in short: as §5
# [19] = area under curve in preclinical species was measured after oral administration at the given dose (0.5 mg/kg) in dog; format: ADME, organism-based, Canis lupus familiaris; details: in vivo
# In short: (§8)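 Beagle dogs or rhesus monkeys (male) dosed orally at 0.5 mg/kg as a 0.5% methylcellulose suspension with 0.02% sodium lauryl sulfate. Plasma extracted and drug measured by LC-MS/MS (LOQ = 8-100 ng/mL) with an internal standard; bioavailability relative to iv dosing.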
# Mus musculus [20] = test: Percent reduction of blood glucose level in a dose-dependent manner at 0.1 mpk administered once daily for 8-14 days by gavage to ad libitum fed animals; format: functional
# [21] = area under curve in preclinical species was measured after Intravenous administration at the given dose (0.1 mg/kg) in dog; format: ADME, organism-based, Canis lupus familiaris; details: in vivo; in short: as §5
# [22] = bioavailability in preclinical species was measured after oral administration at the given dose (0.5 mg/kg) in monkey; format: ADME, organism-based; details: primates, in vivo; in short: as §8
# Mus musculus [23] = test: Blood glucose concentration at predosing of 10 mpk; format: functional, organism-based; in short: as §7
# Mus musculus [24] = test: Percent reduction of blood glucose level in a dose-dependent manner at 10 mpk administered once daily for 8-14 days by gavage to ad libitum fed animals; format: functional
# [25] = Time taken for maximum concentration in preclinical species was measured after oral administration at the given dose (0.5 mg/kg) in monkey; format: ADME, organism-based; details: simiiformes, in vivo; in short: as §8
# Mus musculus [26] = test: Decrease in blood glucose concentration at 24 hr postdosing of 10 mpk; format: functional, organism-based; in short: as §7
# [27] = maximum concentration in plasma in preclinical species was measured after oral administration at the given dose (0.5 mg/kg) in dog; format: ADME, organism-based, Canis lupus familiaris; design: dose 0.5 mg/kg, route oral; in short: as §8
# [28] = area under curve in preclinical species was measured after Intravenous administration at the given dose (0.05 mg/kg) in rat; format: ADME, organism-based; details: in vivo; in short: as §5
# Canis familiaris [29] = test: volume of distribution in preclinical species was measured after Intravenous administration at the given dose (0.1 mg/kg) in dog; format: ADME, organism-based, Canis lupus familiaris; details: in vivo; in short: as §5
# [30] = maximum concentration in plasma in preclinical species was measured after oral administration at the given dose (0.5 mg/kg) in monkey; format: ADME, organism-based; design: dose 0.5 mg/kg, route oral; details: simiiformes; in short: as §8
# [31] = maximum concentration in plasma in preclinical species was measured after oral administration at the given dose (0.5 mg/kg) in rat; format: ADME, organism-based; design: dose 0.5 mg/kg, route oral; in short: as §6
# [32] = Time taken for maximum concentration in preclinical species was measured after oral administration at the given dose (0.5 mg/kg) in dog; format: ADME, organism-based, Canis lupus familiaris; details: in vivo; in short: as §8
# [33] = terminal half life in preclinical species was measured after Intravenous administration at the given dose (0.05 mg/kg) in rat; format: ADME, organism-based; details: in vivo; in short: as §5
# [34] = plasma clearance in preclinical species was measured after Intravenous administration at the given dose (0.01 mg/kg) in monkey; format: ADME, organism-based; details: simiiformes, in vivo; in short: as §5
# Canis familiaris [35] = test: terminal half life in preclinical species was measured after Intravenous administration at the given dose (0.1 mg/kg) in dog; format: ADME, organism-based, Canis lupus familiaris; details: in vivo; in short: as §5
# [36] = bioavailability in preclinical species was measured after oral administration at the given dose (0.5 mg/kg) in dog; format: ADME, organism-based, Canis lupus familiaris; details: in vivo; in short: as §8
# [37] = area under curve in preclinical species was measured after oral administration at the given dose (0.5 mg/kg) in monkey; format: ADME, organism-based; details: simiiformes, in vivo; in short: as §8
# [38] = volume of distribution in preclinical species was measured after Intravenous administration at the given dose (0.05 mg/kg) in rat; format: ADME, organism-based; details: in vivo, read-out: Vdss; in short: as §5
# Chain of Platelet-derived growth factor receptor beta (Homo sapiens) (P09619 whole entry): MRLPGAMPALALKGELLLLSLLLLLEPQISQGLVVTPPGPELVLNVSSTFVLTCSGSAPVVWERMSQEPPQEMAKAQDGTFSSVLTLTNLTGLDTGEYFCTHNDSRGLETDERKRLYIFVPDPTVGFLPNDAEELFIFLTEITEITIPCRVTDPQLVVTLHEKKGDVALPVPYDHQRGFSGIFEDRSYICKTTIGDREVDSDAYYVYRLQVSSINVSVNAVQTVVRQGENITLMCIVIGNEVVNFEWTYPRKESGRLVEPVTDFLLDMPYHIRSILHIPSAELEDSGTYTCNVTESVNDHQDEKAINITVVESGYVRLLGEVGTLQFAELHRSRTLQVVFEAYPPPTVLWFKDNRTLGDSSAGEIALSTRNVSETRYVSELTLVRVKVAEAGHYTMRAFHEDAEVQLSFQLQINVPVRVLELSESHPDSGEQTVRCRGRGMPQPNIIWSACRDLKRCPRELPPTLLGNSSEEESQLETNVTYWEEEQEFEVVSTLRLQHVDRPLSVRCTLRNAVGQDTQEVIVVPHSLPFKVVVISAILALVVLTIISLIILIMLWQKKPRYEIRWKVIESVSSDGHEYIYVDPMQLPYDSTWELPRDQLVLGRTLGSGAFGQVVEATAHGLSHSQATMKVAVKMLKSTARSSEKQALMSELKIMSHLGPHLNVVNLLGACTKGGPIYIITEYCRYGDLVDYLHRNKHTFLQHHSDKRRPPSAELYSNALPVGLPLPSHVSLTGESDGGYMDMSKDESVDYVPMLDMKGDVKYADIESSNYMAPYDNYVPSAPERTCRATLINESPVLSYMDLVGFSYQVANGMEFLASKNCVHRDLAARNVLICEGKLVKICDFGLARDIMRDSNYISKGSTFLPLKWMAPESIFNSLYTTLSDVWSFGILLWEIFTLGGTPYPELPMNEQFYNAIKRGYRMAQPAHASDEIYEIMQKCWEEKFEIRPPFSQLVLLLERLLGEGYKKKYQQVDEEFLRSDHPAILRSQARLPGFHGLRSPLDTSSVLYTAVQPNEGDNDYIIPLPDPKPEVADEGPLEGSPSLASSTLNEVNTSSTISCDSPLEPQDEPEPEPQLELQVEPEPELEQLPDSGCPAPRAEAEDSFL
# T1 sequence (P06213 28-758 limits assumed): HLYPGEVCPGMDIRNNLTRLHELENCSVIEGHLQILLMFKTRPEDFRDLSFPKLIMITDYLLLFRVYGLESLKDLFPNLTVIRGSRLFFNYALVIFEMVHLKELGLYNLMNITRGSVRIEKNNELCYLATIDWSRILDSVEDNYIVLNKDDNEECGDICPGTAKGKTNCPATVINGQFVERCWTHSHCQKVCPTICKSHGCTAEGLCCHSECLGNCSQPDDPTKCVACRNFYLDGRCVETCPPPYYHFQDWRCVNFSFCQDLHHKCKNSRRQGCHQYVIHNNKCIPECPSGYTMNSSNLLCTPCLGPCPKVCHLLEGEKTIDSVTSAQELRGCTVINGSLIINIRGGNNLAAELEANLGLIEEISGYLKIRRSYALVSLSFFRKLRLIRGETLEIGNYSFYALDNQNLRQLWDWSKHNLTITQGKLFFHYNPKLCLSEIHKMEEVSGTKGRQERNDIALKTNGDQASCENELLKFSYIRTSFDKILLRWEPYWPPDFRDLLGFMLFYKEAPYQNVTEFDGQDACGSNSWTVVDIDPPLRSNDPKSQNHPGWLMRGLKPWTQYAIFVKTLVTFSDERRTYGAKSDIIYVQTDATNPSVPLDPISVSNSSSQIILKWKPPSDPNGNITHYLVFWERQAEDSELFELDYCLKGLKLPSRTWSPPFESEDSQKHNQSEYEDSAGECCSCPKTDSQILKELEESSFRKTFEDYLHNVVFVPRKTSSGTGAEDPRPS
# T1 sequence (P06213 763-1382 limits assumed): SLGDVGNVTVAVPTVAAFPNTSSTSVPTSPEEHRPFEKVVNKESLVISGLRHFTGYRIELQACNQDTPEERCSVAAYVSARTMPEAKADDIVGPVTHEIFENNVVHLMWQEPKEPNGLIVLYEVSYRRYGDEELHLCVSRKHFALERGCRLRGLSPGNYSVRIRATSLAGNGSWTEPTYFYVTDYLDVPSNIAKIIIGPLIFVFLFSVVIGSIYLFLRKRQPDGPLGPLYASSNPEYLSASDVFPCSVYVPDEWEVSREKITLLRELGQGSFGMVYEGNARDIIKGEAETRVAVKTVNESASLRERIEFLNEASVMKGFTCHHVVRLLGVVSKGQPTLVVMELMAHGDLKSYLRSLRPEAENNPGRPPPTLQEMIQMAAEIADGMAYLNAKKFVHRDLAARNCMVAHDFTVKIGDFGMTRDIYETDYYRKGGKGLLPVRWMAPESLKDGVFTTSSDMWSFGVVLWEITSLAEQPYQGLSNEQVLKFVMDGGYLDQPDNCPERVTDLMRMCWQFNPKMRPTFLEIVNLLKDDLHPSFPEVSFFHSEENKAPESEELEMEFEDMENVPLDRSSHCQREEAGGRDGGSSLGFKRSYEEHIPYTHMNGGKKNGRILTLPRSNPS
# Chain of Insulin-like growth factor 1 receptor (Homo sapiens) (P08069 31-736 limits assumed): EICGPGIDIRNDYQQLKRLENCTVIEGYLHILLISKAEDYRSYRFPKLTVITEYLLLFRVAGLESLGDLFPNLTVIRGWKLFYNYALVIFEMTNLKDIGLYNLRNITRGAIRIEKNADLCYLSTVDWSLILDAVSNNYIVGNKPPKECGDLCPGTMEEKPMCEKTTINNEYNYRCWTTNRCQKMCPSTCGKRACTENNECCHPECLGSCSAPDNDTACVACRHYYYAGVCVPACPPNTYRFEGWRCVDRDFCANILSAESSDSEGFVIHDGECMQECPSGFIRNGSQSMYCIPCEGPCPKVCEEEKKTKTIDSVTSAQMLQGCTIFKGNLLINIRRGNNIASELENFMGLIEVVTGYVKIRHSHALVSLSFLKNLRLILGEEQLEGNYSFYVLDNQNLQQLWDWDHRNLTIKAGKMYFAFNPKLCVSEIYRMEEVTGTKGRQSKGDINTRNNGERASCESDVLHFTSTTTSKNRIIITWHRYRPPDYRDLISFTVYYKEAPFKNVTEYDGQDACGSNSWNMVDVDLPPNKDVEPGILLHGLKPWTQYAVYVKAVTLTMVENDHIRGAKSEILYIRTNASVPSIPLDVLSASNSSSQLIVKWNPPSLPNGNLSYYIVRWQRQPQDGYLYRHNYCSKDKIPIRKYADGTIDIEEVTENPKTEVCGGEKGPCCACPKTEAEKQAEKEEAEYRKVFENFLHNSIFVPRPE
# Chain of Insulin-like growth factor 1 receptor (Homo sapiens) (P08069 741-1367 limits assumed): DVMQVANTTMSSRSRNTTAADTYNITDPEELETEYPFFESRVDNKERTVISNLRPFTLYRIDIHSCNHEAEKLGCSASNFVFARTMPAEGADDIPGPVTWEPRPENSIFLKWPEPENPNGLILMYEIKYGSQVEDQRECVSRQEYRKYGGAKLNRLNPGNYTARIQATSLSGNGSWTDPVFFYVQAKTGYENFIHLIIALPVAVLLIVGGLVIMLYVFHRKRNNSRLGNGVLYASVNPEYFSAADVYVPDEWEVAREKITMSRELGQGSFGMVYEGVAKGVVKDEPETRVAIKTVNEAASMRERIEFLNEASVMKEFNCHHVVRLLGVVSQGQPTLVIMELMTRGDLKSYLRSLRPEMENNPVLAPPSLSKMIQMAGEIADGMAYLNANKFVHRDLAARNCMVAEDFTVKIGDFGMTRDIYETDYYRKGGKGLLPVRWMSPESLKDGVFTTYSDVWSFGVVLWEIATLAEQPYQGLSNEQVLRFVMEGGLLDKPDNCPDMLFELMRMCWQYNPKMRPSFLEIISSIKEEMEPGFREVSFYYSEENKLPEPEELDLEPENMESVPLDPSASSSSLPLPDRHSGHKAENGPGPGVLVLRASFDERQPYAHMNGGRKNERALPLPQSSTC
# Chain of Epidermal growth factor receptor (Homo sapiens) (P00533 whole entry): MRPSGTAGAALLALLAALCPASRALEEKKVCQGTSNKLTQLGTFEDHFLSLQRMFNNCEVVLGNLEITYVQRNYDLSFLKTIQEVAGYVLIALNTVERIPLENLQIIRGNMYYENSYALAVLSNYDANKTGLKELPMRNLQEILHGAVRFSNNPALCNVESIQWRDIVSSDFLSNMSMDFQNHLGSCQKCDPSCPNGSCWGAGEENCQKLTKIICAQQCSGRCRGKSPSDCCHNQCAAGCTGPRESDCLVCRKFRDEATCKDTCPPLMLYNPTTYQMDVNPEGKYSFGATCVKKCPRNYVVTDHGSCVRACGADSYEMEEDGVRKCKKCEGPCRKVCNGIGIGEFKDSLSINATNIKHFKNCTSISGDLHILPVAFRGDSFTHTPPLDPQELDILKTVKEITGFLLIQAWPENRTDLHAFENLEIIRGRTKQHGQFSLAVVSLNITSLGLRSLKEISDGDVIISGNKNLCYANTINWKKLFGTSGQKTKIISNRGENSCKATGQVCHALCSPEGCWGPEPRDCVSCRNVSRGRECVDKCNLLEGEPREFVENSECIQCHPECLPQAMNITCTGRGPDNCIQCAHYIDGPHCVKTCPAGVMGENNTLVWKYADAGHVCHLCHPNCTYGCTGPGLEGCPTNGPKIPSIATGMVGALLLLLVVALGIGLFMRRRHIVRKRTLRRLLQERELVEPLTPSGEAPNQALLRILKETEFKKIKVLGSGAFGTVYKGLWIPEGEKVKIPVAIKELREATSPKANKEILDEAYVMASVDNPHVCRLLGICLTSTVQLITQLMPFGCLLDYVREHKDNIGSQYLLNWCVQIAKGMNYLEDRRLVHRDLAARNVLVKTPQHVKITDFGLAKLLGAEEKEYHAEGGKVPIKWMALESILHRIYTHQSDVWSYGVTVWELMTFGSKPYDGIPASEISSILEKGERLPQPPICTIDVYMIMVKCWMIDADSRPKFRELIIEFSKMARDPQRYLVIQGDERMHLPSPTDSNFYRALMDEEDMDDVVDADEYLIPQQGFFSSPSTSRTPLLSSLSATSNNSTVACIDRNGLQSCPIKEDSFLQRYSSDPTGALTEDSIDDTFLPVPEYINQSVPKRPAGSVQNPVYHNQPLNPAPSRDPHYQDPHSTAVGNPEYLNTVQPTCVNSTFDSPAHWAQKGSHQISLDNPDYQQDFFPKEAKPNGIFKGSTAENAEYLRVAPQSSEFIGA
smiles,measurement,setting,value
Cc1cccc2c(C3=C(O)C(O)=C(c4c[nH]c5ccccc45)C(=O)C3=O)c[nH]c12,Activation,[1],32%
same,EC50,Insulin receptor [2],7 µM
same,Activation,[3],25%
O=C1C(O)=C(c2c[nH]c3ccccc23)C(=O)C(O)=C1c1ccccc1,Activation,[1],41%
same,EC50,Insulin receptor [2],0.3 µM
same,Activation,[4],inactive
same,Activation,[3],20%
COc1ccc(C2=C(O)C(O)=C(c3ccccc3)C(=O)C2=O)cc1,Activation,[4],inactive
same,Activation,[5],inactive
same,EC50,Insulin receptor [6],Not Active
same,Activation,[7],inactive
C=CC(C)(C)c1[nH]c2ccccc2c1C1=C(O)C(O)=C(c2c[nH]c3c(CC=C(C)C)cccc23)C(=O)C1=O,Activation,[8],6%
same,Activation,[1],38%
same,EC50,Insulin receptor [2],5 µM
same,Activation,[3],15%
O=C1C(O)=C(c2csc3ccccc23)C(=O)C(O)=C1c1ccccc1,EC50,Insulin receptor [2],1 µM
same,Activation,[4],inactive
same,Activation,[9],inactive
same,Activation,[5],inactive
O=C1C(O)=C(c2ccc3ccccc3c2)C(=O)C(O)=C1c1ccccc1,EC50,Insulin receptor [2],30 µM
same,Activation,[4],inactive
same,Activation,[9],inactive
O=C1C(O)=C(c2coc3ccccc23)C(=O)C(O)=C1c1ccccc1,EC50,Insulin receptor [2],1.5 µM
same,Activation,[4],inactive
same,Activation,[9],inactive
same,Activation,[5],inactive
Cn1cc(C2=C(O)C(O)=C(c3ccccc3)C(=O)C2=O)c2ccccc21,clearance,[10],2.28 mL/h/kg
same,Clp,Canis familiaris [11],1.14 mL/h/kg
same,Reduction,Mus musculus [12],47%
same,Tmax,[13],10 h
same,T1/2,[14],66 h
same,Concentration,Mus musculus [15],143 mg/dL
same,Vdss,[16],0.31 L/kg
same,bioavailability,[17],79.3%
same,AUC,[18],8.37 µg·h/mL
same,AUC,[19],266 µg·h/mL
same,Reduction,Mus musculus [20],29%
same,AUC,[21],89.8 µg·h/mL
same,bioavailability,[22],66.5%
same,Concentration,Mus musculus [23],233 mg/dL
same,Reduction,Mus musculus [24],84%
same,Tmax,[25],8 h
same,EC50,Insulin receptor [2],0.3 µM
same,Concentration,Mus musculus [26],150 mg/dL
same,Activation,[4],inactive
same,Cmax,[27],5.27 µg/mL
same,AUC,[28],21.8 µg·h/mL
same,Vdss,Canis familiaris [29],0.56 L/kg
same,Cmax,[30],7.59 µg/mL
same,Activation,[9],inactive
same,Activation,[5],inactive
same,Cmax,[31],4.88 µg/mL
same,Tmax,[32],2.5 h
same,half-life,[33],32 h
same,Clp,[34],1.2 mL/h/kg
same,T1/2,Canis familiaris [35],93.5 h
same,bioavailability,[36],59.2%
same,AUC,[37],278 µg·h/mL
same,Vd,[38],0.1 L/kg
O=C1C(O)=C(c2cccc3ccccc23)C(=O)C(O)=C1c1ccccc1,EC50,Insulin receptor [2],6 µM
same,Activation,[4],inactive
same,Activation,[9],inactive
